Compound activity deposited in PubChem by several laboratories.
ARNT TACC3 PPI: disruptors of ARNT/TACC3 protein interaction, primary screen, biochemical, AlphaScreen, single concentration; inhibition, % at 9.99 µM; AID 623870, 2012; 0.66% of 390,000 active; AlphaScreen His-ARNT PAS-B/GST-TACC3 binding, luminescence; TACC3 fragment carries E629A point mutation;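 active = mean inhibition of replicates at least 50% and at least half of replicates each reaching 50%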;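 also: 0% = complete ARNT plus TACC3 wells and 100% = ARNT alone without TACC3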
HTRA1 inhibitor: HTRA1 serine protease inhibitors, primary screen, biochemical, fluorescence polarization, HTS; Q92743; recombinant HTRA1, FP-rhodamine activity-based probe; inhibition, % at 5.96 µM; 0.5% of 340,000 active; in the data active = inhibition above about 36%;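 also: 0% = enzyme with DMSO and 100% = wells lacking enzyme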
ABHD4 inh: ABHD4 inhibitors, primary screen, biochemical, fluorescence polarization, mouse | (Lyso)-N-acylphosphatidylethanolamine lipase (Mus musculus), Q8VD66 | purified mABHD4, FP-Rh probe fluorescence polarization | inhibition, % at 8.92 µM | 0.54% of 370,000 active;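 active = inhibition exceeding the mean over every tested compound plus 3 SD, cut at about 30% in these data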;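 also: 0% = plate median of compound wells and 100% = S159A mutant with DMSO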
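Doses – 8.92 µM, single dose · Material – wild-type mouse ABHD4 protein · Replication – single well per compound (singlicate) · Measure – percent inhibition of probe binding, normalized to plate controls · Schedule – 45 min compound pre-incubation plus 60 min probe step, 25 °C · Detection – fluorescence polarization with parallel and perpendicular emission, 525/598 nm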
SIAE inh: human SIAE inhibitors, primary screen, biochemical, fluorescence polarization, FP-Rh probe, 1536-well HTS | Sialate O-acetylesterase (Homo sapiens), Q9HAT2 | SIAE FP-Rh probe binding | inhibition, % at 9.66 µM | 0.69% of 370,000 active | AID 1053197, 2014;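 active = inhibition above a cutoff: mean of compounds within the control limits plus 3 SD of those, cut at about 17% in these data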;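 also: 0% = plate median of compound wells and 100% = probe without SIAE protein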
Target sequence (Q9HAT2 whole entry, looked up): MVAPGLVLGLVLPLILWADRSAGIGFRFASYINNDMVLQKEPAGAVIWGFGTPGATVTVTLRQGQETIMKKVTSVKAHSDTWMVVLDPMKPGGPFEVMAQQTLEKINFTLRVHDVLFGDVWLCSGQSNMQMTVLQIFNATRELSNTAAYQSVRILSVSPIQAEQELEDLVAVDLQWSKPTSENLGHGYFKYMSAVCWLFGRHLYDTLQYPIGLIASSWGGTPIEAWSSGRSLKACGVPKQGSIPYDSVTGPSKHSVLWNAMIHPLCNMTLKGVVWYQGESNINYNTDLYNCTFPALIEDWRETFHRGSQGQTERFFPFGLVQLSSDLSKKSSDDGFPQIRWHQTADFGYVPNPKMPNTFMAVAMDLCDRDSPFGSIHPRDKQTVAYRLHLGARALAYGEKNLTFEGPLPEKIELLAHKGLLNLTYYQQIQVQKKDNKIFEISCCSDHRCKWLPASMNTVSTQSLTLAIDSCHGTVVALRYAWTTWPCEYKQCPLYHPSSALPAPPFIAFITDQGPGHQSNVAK
TCR CD3 inh: inhibitors of human TCR-CD3 interaction, primary screen, biochemical, fluorescence, TAMRA-labeled TCR probe; T-cell receptor (TCR); inhibition, % at 9.4 µM; 0.37% of 360,000 active; AID 651800, 2012; in the data active = inhibition above about 19%;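 also: recombinant mutant TCR 2C K166C tagged with TAMRA read by polarization; 0% = receptor in buffer alone and 100% = receptor with positive control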
ABHD4 confirm: ABHD4 inhibitors, retest, confirmation, biochemical, fluorescence polarization, mouse; shares compounds with ABHD4 inh; purified mABHD4, FP-Rh probe fluorescence polarization; inhibition, % at 8.92 µM; 55% of 1,800 active;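 active = mean inhibition across replicates above the hit cutoff set in the primary screen, cut at about 30% in these data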;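 also: 0% = wild-type ABHD4 with DMSO and 100% = catalytically dead S159A mutant with DMSO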
* = called active by the depositor; . = no result shown. Hits are enriched below; roughly 1.8% of the tested compounds scored in any of these assays.

SMILES	ARNT TACC3 PPI	HTRA1 inhibitor	ABHD4 inh	SIAE inh	TCR CD3 inh	ABHD4 confirm
O=[N+]([O-])c1ccc2c(c1Nc1ccccc1)=NC1(CCCCC1)N=2	6.3	15.0	7.4	3.5	6.7	.
O=C(CCc1nc2ccccc2c(=O)[nH]1)Nc1nc(-c2cccs2)cs1	-3.6	-10.5	-24.9	-8.8	-4.0	.
COC(=O)c1cc2c(-c3ccccc3)cc3ccccn3c-2c1C(=O)OC	.	11.2	14.8	-5.2	2.0	.
CCOC(=O)c1c(-c2ccc(-c3ccccc3)cc2)csc1NC(=O)CNCCN(C)C	32.1	30.0	30.2*	11.0	-9.1	43.1*
Cc1ccc(C(=O)O)cc1-c1ccc(/C=C2/NC(=O)N(c3ccccc3)C2=O)o1	-6.8	-5.4	46.4*	-0.7	10.4	30.2*
CCN(C(=S)NC(=O)c1ccco1)c1cccc2ccccc12	10.7	13.7	35.6*	2.9	-8.7	2.5
O=C(N1CCC(Cc2ccccc2)CC1)n1ncc(C(O)(c2ccccc2)c2ccccc2)n1	.	.	76.6*	-3.2	.	68.8*
Oc1cc(Cc2ccccc2)cnc1CN1CCCCC1	-0.6	3.7	5.7	2.5	1.5	.
S=C(Nc1ccc2nc(-c3ccccn3)c(-c3ccccn3)nc2c1)N1CCCCCC1	8.4	-8.8	7.0	-5.0	-7.0	.
COC(=O)C1=C(C)N(Cc2ccccc2)C(=NCc2cccc(C(F)(F)F)c2)N[C@H]1c1cccc(F)c1	9.4	-35.3	37.5*	-1.1	2.7	44.0*
Cc1ccc(S(=O)(=O)Nc2ccc3c(c2)C(=O)N([C@H](C)CO)C[C@@H](C)[C@H](CN(C)S(=O)(=O)c2cccs2)O3)cc1	-3.0	.	.	.	.	.
O=C1NCN(c2ccccc2)C12CCN(CCCC(c1ccc(F)cc1)c1ccc(F)cc1)CC2	4.6	-9.6	31.9*	3.4	-8.7	37.0*
C[C@H]1CN([C@@H](C)CO)C(=O)c2cc(NC(=O)NC3CCCCC3)ccc2O[C@H]1CN(C)Cc1ccc(C(F)(F)F)cc1	-1.1	.	.	.	.	.
Nc1sc2c(c1C(=O)NCCc1ccccc1)CCCC2	.	.	37.0*	12.7	3.9	4.3
COc1cc(/C=C2\SC(=S)N(Nc3ccccc3)C2=O)cc(OC)c1OC	15.0	-11.1	33.3*	1.5	-0.8	40.2*
O=C1NC(=O)/C(=C\c2ccc(O)cc2O)S1	3.3	16.9	30.4*	-1.9	16.6	2.5
CO[C@@H]1CN(C)C(=O)c2ccc(NC(=O)C3CC3)cc2OC[C@H](C)N(C(=O)CN2CCOCC2)C[C@H]1C	-7.0	.	.	.	.	.
O=C(C[C@H]1CC[C@@H]2[C@H](COC[C@@H](O)CN2Cc2cc(F)ccc2F)O1)N[C@H]1CCN(Cc2ccccc2)C1	1.9	.	.	.	.	.
CN(C)c1ccc(N=Nc2ccc(S(N)(=O)=O)cc2)cc1	.	0.5	-10.6	-4.7	-2.8	.
COc1ccc(NC(=S)Nc2ccc(N)c([N+](=O)[O-])c2)cc1	17.7	35.7	33.8*	2.3	-2.2	7.9
C[C@H](CO)N1C[C@H](C)[C@@H](CN(C)S(=O)(=O)c2ccc(F)cc2)Oc2ccc(NC(=O)CCC(F)(F)F)cc2CC1=O	-8.9	.	.	.	.	.
COc1cccc(CNC(=O)c2cnc(-c3ccccn3)nc2C(F)(F)F)c1	.	-2.7	4.3	-4.3	2.5	.
O=C(C[C@@H]1C[C@@H]2c3cc(NC(=O)c4cccnc4)ccc3O[C@@H]2[C@H](CO)O1)NCC(F)(F)F	-1.3	.	.	.	.	.
Cc1ccccc1NC(=O)Cc1nc(COC(=O)c2cccc([N+](=O)[O-])c2)cs1	15.2	-6.5	54.0*	5.6	8.3	41.5*
N#Cc1ccc(/C=N/NC(=S)Nc2ccc(S(=O)(=O)N3CCOCC3)cc2)cc1	0.3	-11.1	3.3	-8.1	-1.6	.
Cc1ccc(C)c(S(=O)(=O)/N=C2\C=C(NS(=O)(=O)c3ccccc3)C(=O)c3ccccc32)c1	.	13.5	46.5*	-4.3	-6.6	57.8*
CC1=C(O)C(=O)C(C2=C(O)C(=O)C(C)=C(O)C2=O)=C(O)C1=O	66.1*	32.9	39.8*	6.7	0.5	38.1*
C[C@H]1CCCCO[C@@H](CN(C)Cc2ccc(C(F)(F)F)cc2)[C@@H](C)CN([C@@H](C)CO)C(=O)c2cc(NS(=O)(=O)c3cn(C)cn3)ccc2O1	5.7	.	.	.	.	.
CO[C@H]1C=CO[C@@]2(C)Oc3c(C)c(O)c4c(O)c(c(C=NN5CCN(C)CC5)c(O)c4c3C2=O)NC(=O)C(C)=CC=C[C@H](C)[C@H](O)[C@@H](C)[C@@H](O)[C@@H](C)[C@H](OC(C)=O)[C@@H]1C	11.8	34.2	33.0*	9.6	-6.0	10.4
